How the values were obtained:
Plasmodium falciparum [1] = test: Antiplasmodial activity against asexual stage of chloroquine-sensitive Plasmodium falciparum D6 infected in human erythrocytes assessed as reduction in parasite growth incubated for 72 hrs by SYBR green 1 staining based assay; format: functional, organism-based; settings: D6, Erythrocyte
Procedure, shortened: (§1)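 P. falciparum grown in human erythrocytes at 2% hematocrit in RPMI 1640 with 0.5% Albumax II, hypoxanthine and gentamicin. Assay run at 0.2% parasitemia, 2% hematocrit, triplicate, 72 h at 37 °C under low oxygen. Starting range 2.5–2500 nM, adjusted as needed. SYBR Green I lysis buffer added for 1 h in the dark, fluorescence read at ex 497/em 520 nm. IC50 by nonlinear regression against drug-free controls.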

Plasmodium falciparum [2] = test: Antiplasmodial activity against asexual blood stage of multidrug-resistant Plasmodium falciparum Dd2 infected in human erythrocytes assessed as reduction in parasite growth incubated for 72 hrs by SYBR green 1 staining based assay; format: functional, organism-based; settings: Dd2, Erythrocyte; procedure, shortened: as §1
Plasmodium falciparum [3] = test: Antiplasmodial activity against asexual blood stage of multidrug-resistant Plasmodium falciparum TM90C2B infected in human erythrocytes assessed as reduction in parasite growth incubated for 72 hrs by SYBR green 1 staining based assay; format: functional, organism-based; settings: Erythrocyte
HepG2 = test: Cytotoxicity against human HepG2 cells assessed as reduction in cell viability measured for 48 hrs by MTT assay; format: cell-based; settings: HepG2, 48 h
Plasmodium yoelii [4] = test: Antimalarial activity against blood stage Plasmodium yoelii infected in CF1 mouse assessed as reduction in parasitemia at 5 mg/kg, po administered once daily for 4 days and measured on day 5 by Giemsa staining based microscopic analysis relative to control; format: functional; set-up: scale not given: the % may be the effect or the level left; settings: time 4 day
Procedure, shortened: (§2)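 Female CF1 mice, 7–8 weeks old, about 30 g, n = 4 per group. Infected iv with 2.5 × 104 P. yoelii (Kenya strain) parasitized erythrocytes from a donor mouse. Dosed orally in PEG-400, 5 or 25 mg/kg once daily for 4 days, starting the day after inoculation. Giemsa-stained tail-vein blood films read the day after the last dose, then weekly to day 28. Parasitemia taken relative to vehicle controls.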

Plasmodium yoelii [5] = test: Antimalarial activity against blood stage Plasmodium yoelii infected in CF1 mouse assessed as reduction in parasitemia at 25 mg/kg, po administered once daily for 4 days and measured on day 5 by Giemsa staining based microscopic analysis relative to control; format: functional; set-up: scale not given: the % may be the effect or the level left; settings: time 4 day; procedure, shortened: as §2
Plasmodium yoelii [6] = test: Antimalarial activity against blood stage Plasmodium yoelii infected in CF1 mouse assessed as reduction in parasitemia administered orally once daily for 4 days and measured for 28 days by Giemsa staining based microscopic analysis; format: functional; settings: po, 96 h, time 4 day
Procedure, shortened: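 Female CF1 mice, 7–8 weeks old, about 30 g, n = 4 per group. Dosed orally in PEG-400, 5 or 25 mg/kg once daily for 4 days, starting the day after inoculation. Giemsa-stained tail-vein blood films read the day after the last dose, then weekly to day 28. Parasitemia taken relative to vehicle controls.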

[7] = Toxicity in CF-1 mouse infected with blood stage Plasmodium yoelii assessed as reduction in body weight at 5 to 25 mg/kg, po administered once daily for 4 days and measured for 28 days; format: organism-based; settings: in vivo, 96 h, dose 5-25 mg/kg, time 4 day
Procedure, shortened: (§3)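 CF1 mice infected with P. yoelii and given oral doses of 5 or 25 mg/kg in PEG-400 once daily for 4 days. Checked daily for mortality, morbidity and signs of toxicity. Body weight, grooming, posture and locomotion monitored over the study, to day 28. Compared with the vehicle control group.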

[8] = Toxicity in CF-1 mouse infected with blood stage Plasmodium yoelii assessed as behavioral changes at 5 to 25 mg/kg, po administered once daily for 4 days and measured for 28 days; format: organism-based; settings: in vivo, 96 h, dose 5-25 mg/kg, time 4 day; procedure, shortened: as §3
[9] = Therapeutic index, ratio of IC50 for cytotoxicity against human HepG2 cells to IC50 for antiplasmodial activity against asexual blood stage of chloroquine-sensitive Plasmodium falciparum D6 infected in human erythrocytes
Plasmodium falciparum [10] = test: Antiplasmodial activity against asexual blood stage of multidrug-resistant Plasmodium falciparum 7G8 infected in human erythrocytes assessed as reduction in parasite growth incubated for 72 hrs by SYBR green 1 staining based assay; format: functional, organism-based; settings: 7G8, Erythrocyte; procedure, shortened: as §1

SMILES | IC50 (Plasmodium falciparum [1]) | IC50 (Plasmodium falciparum [2]) | IC50 (Plasmodium falciparum [3]) | IC50 (HepG2) | Activity (Plasmodium yoelii [4]) | Activity (Plasmodium yoelii [5]) | ED50 (Plasmodium yoelii [6]) | ED90 (Plasmodium yoelii [6]) | Activity [7] | Activity [8] | selectivity ratio [9] | IC50 (Plasmodium falciparum [10])
COC1=CC2=N/C1=C\NCC/C=C/CCCCCCCCc1ccc2[nH]1.Cl | 22 nM | 16 nM | 13 nM | 29400 nM | 0% | 100% | 15 mg/kg/day | 16 mg/kg/day | Non-Toxic | Non-Toxic | 1340 | –
CCCCc1cc(/C=C2\N=C(c3ccc(Cc4ccc(O)cc4)[nH]3)C=C2OC)[nH]c1C.Cl | 12 nM | 12 nM | 17 nM | 8880 nM | 0% | 6% | – | – | Non-Toxic | Non-Toxic | 740 | 16 nM
CCCCc1cc(/C=C2\N=C(c3ccc[nH]3)C=C2OC)[nH]c1C.Cl | 11 nM | 5.6 nM | 8.5 nM | 3320 nM | 67% | 100% | 2.5 mg/kg/day | 8.5 mg/kg/day | Non-Toxic | Non-Toxic | 301 | 8.7 nM
CCCCCCCc1cc(/C=C2\N=C(c3ccc[nH]3)C=C2OC)[nH]c1C.Cl | 4.2 nM | 4.5 nM | 2.5 nM | 1350 nM | 89% | 100% | 2.6 mg/kg/day | 9.2 mg/kg/day | Non-Toxic | Non-Toxic | 320 | 4.1 nM
O=C1C(O)=C([C@H]2CC[C@H](c3ccc(Cl)cc3)CC2)C(=O)c2ccccc21 [ATOVAQUONE] | 0.1 nM | – | – | – | – | – | – | – | – | – | – | 0.2 nM
CCCCCc1cc(/C=C2\N=C(c3ccc[nH]3)C=C2OC)[nH]c1C.Cl | 8 nM | 7.3 nM | 8.8 nM | 1070 nM | 63% | 100% | 3.7 mg/kg/day | 17 mg/kg/day | Non-Toxic | Non-Toxic | 134 | 9.2 nM
COC1=CC(c2ccc[nH]2)=N/C1=C\c1cc(CCCCC(C)C)c(C)[nH]1.Cl | 4.1 nM | 2.1 nM | 2.6 nM | 1490 nM | 65% | 100% | 2.7 mg/kg/day | 5.9 mg/kg/day | Non-Toxic | Non-Toxic | 363 | 2.1 nM
CCCCCc1cc(/C=C2\N=C(c3ccc(Cc4ccc(OC)cc4)[nH]3)C=C2OC)[nH]c1C.Cl | 2.4 nM | 3.2 nM | 2.3 nM | 2640 nM | 60% | 100% | 3.6 mg/kg/day | 18 mg/kg/day | Non-Toxic | Non-Toxic | 1100 | 5.6 nM
CCCCCCc1cc(/C=C2\N=C(c3ccc[nH]3)C=C2OC)[nH]c1C.Cl | 5.9 nM | 3.4 nM | 4.6 nM | 2420 nM | 70% | 100% | 1.5 mg/kg/day | 4.8 mg/kg/day | Non-Toxic | Non-Toxic | 410 | 3.6 nM
CCCCCc1cc(/C=C2\N=C(c3ccc(Cc4ccc(O)cc4)[nH]3)C=C2OC)[nH]c1C.Cl | 16 nM | 28 nM | 29 nM | 7020 nM | 0% | 0% | – | – | Non-Toxic | Non-Toxic | 439 | 27 nM
CCCCCCc1cc(/C=C2\N=C(c3ccc(Cc4ccc(O)cc4)[nH]3)C=C2OC)[nH]c1C.Cl | 9 nM | 11 nM | 12 nM | 9930 nM | 0% | 9% | – | – | Non-Toxic | Non-Toxic | 1100 | 13 nM
CCN(CC)CCCC(C)Nc1ccnc2cc(Cl)ccc12 (stereo unspecified) [CHLOROQUINE] | – | – | – | – | 100% | 100% | – | – | – | – | – | –
CCCCCCCc1cc(/C=C2\N=C(c3ccc(Cc4ccc(O)cc4)[nH]3)C=C2OC)[nH]c1C.Cl | 48 nM | 54 nM | 40 nM | 9240 nM | 25% | 37% | – | – | Non-Toxic | Non-Toxic | 192 | 44 nM
C=CCCCCCCCCc1ccc(C2=N/C(=C\NCCC=C)C(OC)=C2)[nH]1.Cl | 8.9 nM | 6.5 nM | 2.6 nM | 1600 nM | 0% | 42% | – | – | Non-Toxic | Non-Toxic | 180 | –

From ChEMBL document CHEMBL5032501, “Total Synthesis and Antimalarial Activity of 2-(p-Hydroxybenzyl)-prodigiosins, Isoheptylprodigiosin, and Geometric Isomers of Tambjamine MYP1 Isolated from Marine Bacteria” (J Med Chem, 2021)
